The record followed here is ChEMBL document CHEMBL3856201, “5,10b-Ethanophenanthridine amaryllidaceae alkaloids inspire the discovery of novel bicyclic ring systems with activity against drug resistant cancer cells” (2016).

Experiment [1] in a line: Antiproliferative activity against human MES-SA cells after 48 to 96 hrs by MTT assay. It is filed as functional. The method in brief:
(§1)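 Parent MES-SA and MES-SA/Dx5 uterine sarcoma cells were grown in RPMI-1640 with 10% FBS. The Dx5 line was kept in 500 nM doxorubicin after stepwise selection from 100 nM in twofold steps, about 2 passages per step. MTT assay used 0.001–100 µM compound for 48–96 h, with 0.1% DMSO and 1 µM phenyl arsine oxide controls. The ratio is the Dx5 GI50 divided by the parent GI50.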
Background: Tetrazolium dyes change colour on reduction, which living cells bring about.

A short description of experiment [2]: Antiproliferative activity against patient-derived paclitaxel-resistant NCI-H2073 cells after 48 to 96 hrs by MTT assay. The class given is functional. The conditions noted are these: Homo sapiens.
Another experiment concerns MES-SA. Kind of experiment: Selectivity ratio of GI50 for human MES-SA/Dx5 cells to GI50 for human MES-SA cells. It is filed as functional. The method in brief: as §1
Experiment [3] is described as follows: Antiproliferative activity against drug-resistant human A549 cells up to 100 uM after 48 to 96 hrs by MTT assay relative to control. It is filed as functional. Put shortly: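 A549 cultures in RPMI with 10% heat-inactivated FBS were treated across a concentration range up to 100 µM, with phenyl arsine oxide as the nondiscriminate cytotoxic reference. Growth curves were read by MTT assay. Two independent experiments, each in 4 replicates.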

The nature of experiment [4]: Antiproliferative activity against patient-derived paclitaxel-sensitive NCI-H1993 cells after 48 to 96 hrs by MTT assay. The class given is functional. The conditions noted are these: Homo sapiens.
Experiment [5] can be described thus: Antiproliferative activity against human MES-SA/Dx5 cells after 48 to 96 hrs by MTT assay. It is filed as functional. Put shortly: as §1
The species named for the next experiment is Oryctolagus cuniculus. Kind of experiment: Inhibition of cap/HCV-mediated translation in rabbit reticulocyte lysate expressing FF/HCV/Ren mRNA reporter transcript assessed as reduction in luciferase production at 50 uM after 1 hr relative to control. It is filed as functional. Put shortly:
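Rabbit reticulocyte lysate was programmed with bicistronic FF/HCV/Ren mRNA and incubated with compound (50 µM) or 0.5% DMSO vehicle. Firefly and Renilla luciferase activities were expressed relative to the DMSO control. Two independent translation reactions, reported with error of the mean.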

Experiment [6] is described as follows: Antiproliferative activity against drug-resistant human U373 cells after 48 to 96 hrs by MTT assay. The conditions noted are these: U373 MG. The class given is functional, U-373MG ATCC. Put shortly:
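Culture was RPMI with 10% heat-inactivated FBS plus glutamine and antibiotics for U373 cells. Compound exposure was 0.001–100 µM for 48–96 h, with 0.1% DMSO and 1 µM phenyl arsine oxide as controls. The MTT assay gave the average concentration cutting viability by 50%; replicate numbers varied.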

Experiment [7] can be described thus: Antiproliferative activity against drug-resistant human T98G cells after 48 to 96 hrs by MTT assay. It is filed as functional. Put shortly: (§2)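 MTT read-out. T98G and Hs683 cells were grown in DMEM with 10% FBS, glutamine, gentamicin and penicillin-streptomycin at 37 °C and 5% CO2. Compounds came from 100 or 50 mM DMSO stocks and were tested at 0.001–100 µM for 48–96 h. Controls were 0.1% DMSO (negative) and 1 µM phenyl arsine oxide (positive). The value is the mean concentration giving 50% viability loss; replicate number varied.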

Experiment [8] in a line: Inhibition of cap/HCV-mediated translation in mouse Krebs2 cell free extract expressing FF/HCV/Ren mRNA reporter transcript assessed as reduction in luciferase production at 50 uM relative to control. It is filed as functional. The method in brief: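 Krebs-2 translation extracts were programmed with bicistronic FF/HCV/Ren mRNA and incubated with compound at 50 µM or vehicle (0.5% DMSO). Firefly (cap) and Renilla (HCV IRES) luciferase activities were expressed relative to the DMSO control, from 2 independent translation reactions, as mean with error of the mean. Reference inhibitors were 1 µM hippuristanol and 10 µM anisomycin.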

Experiment [9] is described as follows: Antiproliferative activity against patient-derived TMZ-resistant GBM 031810 cells over-expressing MGMT after 48 to 96 hrs by MTT assay. The class given is functional. As to conditions: Homo sapiens.
The nature of experiment [10]: Antiproliferative activity against patient-derived TMZ-sensitive GBM 090909 cells after 48 to 96 hrs by MTT assay. The class given is functional. The conditions noted are these: Homo sapiens. The method in brief: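 Primary GBM neurosphere cultures came from resected patient tumour. Tissue was minced, dissociated with 100 U/mL collagenase in neurobasal medium for 30 min at 37 °C, filtered through 70 µm, spun at 200 × g for 5 min, and grown in ultra-low attachment wells in neurobasal medium with B27. Compounds were applied at 0.001–100 µM for 48–96 h. MTT gave the average 50%-viability concentration.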

Experiment [11] can be described thus: Antiproliferative activity against human MCF7 cells after 48 hrs by MTT assay. The class given is functional. The conditions noted are these: MCF7, 48 h. The method in brief: (§3)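 HeLa cells were cultured in DMEM + 10% FBS and MCF-7 cells in RPMI + 10% FBS, both at 37 °C under 5% CO2. Compounds were diluted from DMSO stocks and applied for 48 h. Viability was read by MTT relative to DMSO control. The value is the concentration reducing viability by 50%, ±SD from two independent experiments of 4 replicates each.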

Experiment [12] in a line: Antiproliferative activity against human HeLa cells after 48 hrs by MTT assay. It is filed as functional. Put shortly: as §3
Experiment [13] can be described thus: Antiproliferative activity against drug-resistant human U251 cells after 48 to 96 hrs by MTT assay. As to conditions: U-251. It is filed as functional. Put shortly: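 U251 cells were kept in 10% MEM with glutamine, gentamicin and penicillin-streptomycin at 37 °C and 5% CO2. After seeding they were grown 24–72 h and then given compounds at 0.001–100 µM (from 100 or 50 mM DMSO stocks) for 48–96 h. Viability was read by MTT. Vehicle control was 0.1% DMSO; 1 µM phenyl arsine oxide served as positive control. The result is the average 50%-viability-reducing concentration.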

Experiment [14] in a line: Antiproliferative activity against drug-resistant human U87 cells after 48 to 96 hrs by MTT assay. It is filed as functional, U-87MG ATCC. The conditions noted are these: U-87 MG. Put shortly:
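U87 cells grown in DMEM with glutamine, gentamicin and penicillin-streptomycin (37 °C, 95% humidity, 5% CO2) were seeded and then treated with 0.001–100 µM compound for 48–96 h. Readout was MTT. Controls were 0.1% DMSO and 1 µM phenyl arsine oxide. The value is the average concentration reducing viability 50%.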

Experiment [15] in a line: Antiproliferative activity against drug-sensitive human Hs683 cells after 48 to 96 hrs by MTT assay. As to conditions: Hs 683. It is filed as functional. Put shortly: as §2
In experiment [16] the test system is HeLa S3. The experiment is described as follows: Inhibition of translation in human HeLaS3 assessed as induction of dis-aggregation of polysomes at 50 uM after 1 hr by UV-based […] method. The class given is functional. Put shortly: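 HeLa S3 cells were exposed to 50 µM compound for 1 h, then analysed by polysome profiling against a DMSO-treated control profile.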

For experiment [17], the system named is HeLa S3. Kind of experiment: Inhibition of translation in human HeLaS3 assessed as increase in eIF2alpha phosphorylation at 50 uM after 1 hr by Western blot analysis. The class given is functional. The method in brief:
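HeLa S3 cells were exposed to 50 µM compound for 1 h. Extracts were resolved by SDS-PAGE and transferred to PVDF. Western blots were probed for phospho-eIF2α, pan-eIF2α and eEF2.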

A further experiment has as its system NCI-H1993. Kind of experiment: Potentiation of paclitaxel-induced cytotoxicity against patient-derived paclitaxel-sensitive NCI-H1993 cells assessed as reduction in cell viability up to 100 uM after 96 hrs by Celltiter-Glo luminescent assay. It is filed as functional, cell-based. As to conditions: Homo sapiens. Put shortly: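 NCI-H1993 cells were seeded at 4×10^3 per well and grown 24 h. […] Viability was read by CellTiter-Glo luminescence. Predicted additivity was calculated by Bliss independence, Exy = Ex + Ey − ExEy.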

Experiment [18] can be described thus: Antiproliferative activity against drug-resistant human A549 cells after 48 to 96 hrs by MTT assay. The class given is functional. The method in brief: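 A549 cells grown in RPMI with 10% heat-inactivated FBS, 4 mM glutamine and antibiotics at 37 °C under 5% CO2. Compounds came from 100 or 50 mM DMSO stocks and were tested at 0.001–100 µM for 48–96 h. Read-out was MTT. The value is the mean concentration giving 50% viability loss, with varied replicate numbers. Controls were 0.1% DMSO (negative) and 1 µM phenyl arsine oxide (positive).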

Activity calls are given as the source filed them. The rule behind the calls is not given here. Some results are limits rather than exact numbers.

Broadly, the GI50 is the concentration giving 50% growth inhibition. A low value points to more potent growth inhibition. Broadly, the inhibition is the change of the read-out against control, counted positive when it falls.

Turning to `CC(=O)O[C@H]1C(=O)[C@@]2(C)[C@H]([C@H](OC(=O)c3ccccc3)[C@]3(O)C[C@H](OC(=O)[C@H](O)[C@@H](NC(=O)c4ccccc4)c4ccccc4)C(C)=C1C3(C)C)[C@]1(OC(C)=O)CO[C@@H]1C[C@@H]2O` [PACLITAXEL], the GI50 in [1] was found to be 0.007 µM; in [2] it was 2.4 µM; in [4], 0.004 µM; in [5], 10 µM. Also, the RatioGI50 in the experiment with MES-SA is given as more than 1000. Moreover, the “inhibition (INH)” value in [3] amounted to 50%.

Regarding `O=C1C=C[C@]23CC[N@](Cc4c2sc2ccccc42)[C@H]3C1`, the inhibition in the experiment filed under Oryctolagus cuniculus is 25%. Further, the 50% growth inhibitory concentration (GI50) in experiment [1] worked out at 5 µM; in [6], 2 µM; in experiment [7], 7 µM; in experiment [2], 11 µM; in experiment [9], 1 µM; in [10], 5 µM. The 50% growth inhibitory concentration (GI50) was found to be 5 µM in experiment [11]; 8 µM in experiment [12]; 1 µM in experiment [13]; 2 µM in [14]; 3 µM in experiment [15]; 3 µM in experiment [4]. The GI50 is 7 µM in experiment [5] and 9 µM in [18]. In [8], the inhibition at 50 µM was 25%. Further, the inhibition entry with HeLa S3 [16] and in the experiment with HeLa S3 [17] was “Active” each time. In addition, in the experiment on NCI-H1993, the outcome was Active.
